Read-outs that look alike come from different tables or passages of the source. Square brackets hold non-standard residues; d marks the D form. Peptide text beside a SMILES is read from it. pS = N[C@@H](COP(=O)(O)O)C(=O)O

Results on 2 compounds are retold here after article PMC5298935 (The FEBS journal, 2016).

Assay [1] has as its target T1, Pin1-FL (Homo sapiens, UniProt Q13526). The assay is classed as binding. To be noted: B = C-terminal site. The method, boiled down: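 Full-length Pin1 underwent reverse titration with dually phosphorylated peptides; HSQC perturbations in N and H dimensions were fit separately (fmincon). The multistate model added two bivalent states, each with its own Keq. Non-bivalent KD and bound shifts were fixed from single-site titrations. Residues needed distinct bound shifts per motif. Reduced chi-square used σH 0.00407 and σN 0.0205 ppm.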

For assay [2], the target named is T1, Pin1-FL. In words: Simulation of Pin1-FL binding at low micromolar concentrations.
The target of assay [3] is Pin1-FL (with 6X-His tag) (Homo sapiens, UniProt Q13526). In words: Biolayer interferometry. The assay is classed as binding. A digest of the protocol:
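Ni-NTA biosensors loaded with 10 μg/mL His-tagged full-length Pin1 for 600 s, quenched 300 s with buffer plus 10 mM imidazole and 25 μg/mL biotin. Association with singly or dually phosphorylated peptide at 80–1.25 μM for 600 s, then 600 s dissociation in buffer. Buffer: 10 mM HEPES, 20 mM NaCl, 0.1 mM TCEP, pH 7.4; 25°C. Pin1-free sensors served as nonspecific-binding reference.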
In general terms: BLI is a label-free optical method that tracks binding on a fibre tip over time.

T1 sequence (Q13526 whole entry): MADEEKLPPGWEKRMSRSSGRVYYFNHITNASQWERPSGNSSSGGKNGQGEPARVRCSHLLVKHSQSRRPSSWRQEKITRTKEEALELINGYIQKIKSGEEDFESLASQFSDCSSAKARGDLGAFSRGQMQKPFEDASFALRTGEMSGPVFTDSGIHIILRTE
Sequence of Pin1-FL (with 6X-His tag) (Q13526 whole entry): as above

As for `CC(=O)N[C@@H](CCC(=O)O)C(=O)N[C@@H](C)C(=O)N[C@@H](CCC(=O)O)C(=O)N[C@@H](C)C(=O)N[C@@H](Cc1c[nH]c2ccccc12)C(=O)N[C@@H](COP(=O)(O)O)C(=O)N1CCC[C@H]1C(=O)N[C@@H](CCCNC(=N)N)C(=O)N[C@@H](CCCCN)C(=O)N[C@@H](CC(C)C)C(=O)N1CCC[C@H]1C(=O)N[C@@H](CO)C(=O)N[C@@H](CO)C(=O)N[C@@H](C)C(=O)N[C@@H](CO)C(=O)N[C@H](C(=O)N[C@@H](Cc1ccccc1)C(=O)N[C@@H](CC(C)C)C(=O)N[C@@H](COP(=O)(O)O)C(=O)N1CCC[C@H]1C(=O)N[C@@H](C)C(=O)N[C@@H](Cc1ccccc1)C(=O)N1CCC[C@H]1C(=O)NCC(N)=O)[C@@H](C)O` [p131/p144] (Ac-EAEAW[pS]PRKLPSSASTFL[pS]PAFPG-NH2), the “KeqB:WW (Fitted Keq^A:WW, Keq^B:WW and Δδbound for bivalent states)” value on Pin1-FL [1] (nitrogen dimension) is reported as 0.02; on Pin1-FL [1] (proton dimension) it was 0.43. Besides, at Pin1-FL [2] (corresponds to the equivalent bimolecular KD at 20 μM peptide), the “ΔGequiv (change in Gibbs free energy)” value was -7.49 kcal/mol. Besides, at Pin1-FL [2] (simulated, 20 μM peptide, total Pin1 ~0.5 μM, sum of all bound Pin1 species divided by total Pin1), the “total fraction of bound Pin1” value is reported as 0.85. In addition, the equilibrium dissociation constant (Kd) – broadly, the free concentration of one partner at which half of the binding sites on the other are occupied at equilibrium, for simple one-to-one binding – in assay [3] was found to be 1000 nM.
As for `CC(C)C[C@H](NC(=O)[C@H](Cc1ccccc1)NC(=O)[C@@H](NC(=O)[C@@H](N)CO)[C@@H](C)O)C(=O)N[C@@H](COP(=O)(O)O)C(=O)N1CCC[C@H]1C(=O)N[C@@H](C)C(=O)N[C@@H](Cc1ccccc1)C(=O)N1CCC[C@H]1C(=O)NCC(=O)O` [p144] (H-STFL[pS]PAFPG-OH), the “Pin1 binding detected by biolayer interferometry” value in assay [3] (peptide 1.25-80 μM, BLI buffer pH 7.4, 25°C) is recorded as “not measurable”.
